Screens (PubChem)
The list is not random: actives were taken first. Their share in the collection is about 9.3%.
tolC growth inh: blocks growth of E. coli BW25113 tolC mutant | growth inhibition, % at 10 µM (by protocol) | hit rate 2.2% among 65,000 | OD615;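 active means growth inhibition at or above a cutoff equal to the mean over every tested compound plus 3 SD, cut at about 60% in these data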;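 further: growth measured after 20 h incubation at 37 °C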
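test system = E. coli BW25113 ΔtolC::kan bacteria | medium = LB with kanamycin 50 µg/mL | signal = OD at 615 nm | schedule = 37 °C, 20 h exposure | evaluation = % inhibition of E. coli growth | compound dosing = one dose of 10 µM final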
PostGolgi yeast: growth inhibition of a yeast mutant, post-Golgi transport screen; hit rate 0.9% among 98,000; inhibition, % at 10 µM; post-Golgi transport phenotypic cell assay;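 further: yeast cells grown in 1536-well plates; yeast grown about 18 h at 30C before absorbance read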
hDAT+cocaine: modulates human dopamine transporter uptake under cocaine | Q01959 | AID 449768 | hit rate 1.3% among 110,000 | LLC-PK1 hDAT cells, [14C]-dopamine uptake with cocaine IC80; actives deviate in either direction | B-score at 10 µM;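 active means Z score or B-score, a plate-position-corrected score, falls beyond the plate's 99.7% confidence bounds, in either direction; inactive means both scores lie inside the 99.7% bounds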;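 further: scored against the spread of the other compound wells on the same plate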
E coli WT exp: blocks growth of wild type E. coli BW25113 | growth inhibition, % at 100 µM | OD600 absorbance | hit rate 0.15% among 98,000;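 active means growth inhibition above about 50% at one test dose, limit read from the data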;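 further: growth measured after 20 h incubation at 37 °C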
D1 mod: allosterically modulates the human D1 dopamine receptor | HEK293 D1, CRE-luciferase, dopamine EC30 potentiation; actives deviate in either direction | hit rate 5.9% among 58,000 | B-score at 10 µM | AID 641 | P21728;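 active means luminescence count or its row- and column-corrected plate score outside the 99.7% band of the plate's sample wells, on either side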
Target sequence (P21728 whole entry, looked up): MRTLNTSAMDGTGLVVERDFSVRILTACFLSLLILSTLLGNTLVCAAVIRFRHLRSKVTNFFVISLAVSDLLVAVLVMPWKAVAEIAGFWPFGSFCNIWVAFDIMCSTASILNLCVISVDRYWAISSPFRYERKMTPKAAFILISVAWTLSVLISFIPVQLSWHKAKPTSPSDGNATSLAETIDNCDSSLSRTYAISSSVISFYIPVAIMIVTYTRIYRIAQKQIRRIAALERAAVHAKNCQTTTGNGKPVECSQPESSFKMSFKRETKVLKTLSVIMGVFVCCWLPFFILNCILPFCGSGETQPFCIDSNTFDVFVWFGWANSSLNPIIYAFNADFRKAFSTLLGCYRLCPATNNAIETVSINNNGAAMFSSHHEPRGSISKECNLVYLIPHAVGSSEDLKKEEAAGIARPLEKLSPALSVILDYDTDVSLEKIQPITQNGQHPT
PostGolgi ctrl: inhibits growth of the yeast control strain | efflux-deficient yeast background strain, growth absorbance A615, 16 h | inhibition, % at 10 µM | hit rate 5% among 98,000
Numbers without * were called inactive; . = no result given. Unless noted, no stated cut-off is given here; in the data, active means inhibition above about 30%; inactive means the rest.

SMILES	tolC growth inh	PostGolgi yeast	hDAT+cocaine	E coli WT exp	D1 mod	PostGolgi ctrl
O=C(CSc1nnc(-c2cc3ccccc3cc2O)n1Cc1ccco1)c1ccc(F)cc1	48	-3	-0.31	-18	-0.86	80*
CC1=CC(C)(C)N(S(=O)(=O)c2ccc(C)cc2)c2ccc(C)cc21	.	1	-0.68	-9	.	60*
COC(=O)c1ccc(NC(=O)C2CCCN(S(=O)(=O)c3cnc[nH]3)C2)cc1 (configuration not stated)	-2	3	-0.88	2	0.019	1
CCOC(=O)c1ccccc1NC(=O)c1cc2sccc2n1C	-20	-1	-0.84	-5	-0.13	2
COC(=O)c1cccc(OCC(O)Cn2cnc3cc(C)c(C)cc32)c1 (configuration not stated)	-6	1	-1.8	-3	.	9
C=CCSc1nc(-c2ccccc2)c2cc(Cl)ccc2n1	.	-14	-1.6*	-6	.	10
CCN(CC)c1cc(C)c2cc(NC(=O)c3ccc(Br)o3)ccc2n1	.	-11	0.82	2	.	6
CCOC(=O)c1ccc(NC(=O)CSc2nnnn2CCCO)cc1	1	1	1.1	9	-1.1	6
COC(=O)c1cccc(NS(=O)(=O)c2ccc(OC)cc2)c1C	.	.	0.017	.	.	.
Cc1ccc(OS(=O)(=O)c2ccccc2)c(/C=N/N=C2\NC(=O)C(C)S2)c1 (configuration not stated)	.	-5	-0.59	-4	.	41*
CCCCCc1nc2c(C#N)c(-c3ccc(Cl)cc3)ccn2n1	.	-2	0.43	-14	.	34*
NNc1ncnc2c1cnn2-c1ccccc1	.	17	-1.3	11	.	0
Cc1cc(C)c2c(CC(=O)Nc3nccs3)coc2c1	-5	-1	-0.097	-12	-0.29	6
COc1ccccc1N1CCN(c2ncnc3c2oc2ccccc23)CC1	35	6	0.97	-4	-0.16	38*
Cn1c(-c2sccc2OCc2ccccc2)n[nH]c1=S	.	-4	-10*	1	.	6
CCn1c(SCC(=O)Nc2ccc3c(c2)oc2ccccc23)nnc1-c1ccc(N)cc1	.	42*	1.5	-5	.	18
Cc1sc(NC(=O)c2cccs2)nc1-c1ccccc1	29	-4	-0.069	2	-0.3	16
C=CCSc1n[nH]c(-c2ccc(OCCCC)cc2)n1	86*	1	0.49	0	-0.61	29
Clc1ccc(Cn2cc(/C=N/n3cnnc3)c3ccccc32)cc1	36	-4	1.1	3	-1.1	42*
Cc1cc(NC(=O)c2ccccc2F)n(-c2nc3ccccc3[nH]2)n1	16	-3	-1.3	-8	3.9	17
Cc1cc(N2CCN(c3ccccc3)CC2)nc(-c2ccccc2O)n1	.	82*	1.7	-11	.	77*
O=C(Nc1ccc(Cn2cccn2)cc1)c1ccc(COc2ccccc2Br)cc1	.	-8	0.26	-14	.	32*
COC(=O)Cn1cc(/C=N/NC(=O)c2ccc(C#N)cc2F)c2ccccc21	.	2	0.97	0	.	40*
CCOC(=O)c1[nH]c2ccccc2c1NC(=O)c1ccc2c(c1)OCO2	-15	6	0.0058	-15	1.5	8
CCOC(=O)CSc1nc2c(c(=O)[nH]c(=O)n2C)n1CCCc1ccccc1	-9	-2	-0.83	-15	-0.066	8
SMILES	tolC growth inh	PostGolgi yeast	hDAT+cocaine	E coli WT exp	D1 mod	PostGolgi ctrl
CCC(C)C(NC(=O)C(C)NC(=O)CNC(=O)CNC(=O)OCc1ccccc1)C(=O)OC (configuration not stated)	.	.	-0.4	.	.	.
CCS(=O)(=O)NCCc1cc2ccc(C)cc2[nH]c1=O	-17	18	0.3	2	0.48	8
CSc1nc(C)cc(SCCO)n1	-14	3	-0.044	4	1.5	29
CC1CCCCN1Cc1nc2c(c(=O)n(C)c(=O)n2C)n1CCc1ccccc1 (configuration not stated)	.	-5	0.38	8	-0.13	38*
Cc1ccc2cc(CN(Cc3cccs3)C(=O)c3ccco3)c3nnnn3c2c1C	26	.	.	.	3.7*	.
CCn1c(C)cc2c(c1=O)C(c1ccccc1)C(C(=O)OC)=C(N)O2 (configuration not stated)	.	-6	-1.3	-2	.	8
OC1(c2cn(Cc3ccccc3)nn2)CCCCC1	-7	0	0.78	5	.	38*
COC(=O)[C@@H]1[C@H](CCc2ccccc2)NC(=O)N(Cc2ccccc2)[C@@H]1C	.	.	0.096	.	.	.
N#C/C(=C/c1ccc(Sc2nc3ccccc3[nH]2)o1)c1ccccc1F	.	41*	0.055	-10	.	28
Cn1c(=O)c2c(-c3ccccc3)n(C3CCCCC3)cc2n(C)c1=O	-8	-22	-0.15	2	4.3	-2
COc1ccccc1N1CCN(C(=O)CN(Cc2ccccc2)S(C)(=O)=O)CC1	17	35*	0.057	3	-0.52	11
O=C1CC(N2CCN(c3nc4ccccc4s3)CC2)C(=O)N1Cc1cccs1 (configuration not stated)	16	93*	0.61	-1	-0.51	102*
CCOc1ccc(C(=O)c2cc([N+](=O)[O-])ccc2Cl)cc1	.	-1	-1.7	7	.	5
O=C(C1CCCO1)N1CCN(S(=O)(=O)c2ccccc2)CC1 (configuration not stated)	-6	-16	-0.037	-6	.	36*
Clc1ccc(OCc2nc(-c3ccncc3)no2)c(Cl)c1	19	44*	2	12	-0.29	37*
CCOC(=O)c1c(-c2ccc(C)o2)csc1NC(=S)NC(=O)N(C)C	.	10	0.33	-6	.	12
CCc1nc(NCCN2CCOCC2)c2oc3ccccc3c2n1	-21	-1	-0.074	3	3.2*	-3
Nc1c(C(=O)Nc2ccc(Cl)cc2)oc2ccccc12	-16	-1	0.51	-3	-0.47	13
Nc1ncncc1-c1ccc([N+](=O)[O-])cc1	.	2	-2.2	78*	.	8
CC1CC(C)(C)N(C(=O)CSc2ccc(-c3ccc(F)cc3)nn2)c2ccccc21 (configuration not stated)	.	-23	0.87	-5	.	37*
CCCCNC(=O)c1onc(CSc2cc(C)cc(C)c2)c1C(=O)NCCCC	.	.	0.25	.	.	.
COc1ccc(NC(C)C(=O)Nc2ccc(C(C)(C)C)cc2)cc1Cl (configuration not stated)	.	-5	-0.39	0	.	34*
O=C(CSc1ccc(F)cc1)N1CCC(c2nc3ccccc3s2)CC1	.	5	.	-4	.	20
COc1ccc(CCNC(=O)c2cc3sc(Cl)cc3n2C)cc1OC	63*	14	2.3*	0	-0.34	10
C=CCn1c(SCC(=C)C)nc2c1c(=O)[nH]c(=O)n2C	-2	.	-0.69	.	6.6*	.
Cc1ccccc1NS(=O)(=O)c1ccc(OCC(=O)N2CCCCC2)cc1	.	0	1.5	5	.	-4
CCOC(=O)c1c(N2C(=O)Nc3cc(Cl)c(Cl)cc3N2O)sc2c1CCCCC2	.	-6	3.8*	-5	.	7
